# Legend:
# [1] = Blood/plasma pharmacokinetics of total radiolabeled components; type: in vivo, male CD‐1 mice; details: dried blood and plasma; i.v. 1 mg/kg
# Procedure, shortened: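 Male albino CD-1 mice (30-36 g, 8-10 weeks) got one i.v. saphenous bolus of 1 mg/kg tritiated test nucleoside in 0.9% NaCl (2 mL/kg, 53-67 MBq/kg) under light isoflurane. EDTA blood was drawn at 0.083-48 h, two samples per mouse, n = 1 per time point. Plasma was spun 3000 g, 10 min, 4°C. Aliquots were dried at 37°C to remove tritiated water, then counted by LSC. Noncompartmental PK was used.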
# [2] = Plasma metabolite profiles; type: in vivo, male CD‐1 mice; details: for AUC0‐48 h of radiolabeled component in plasma (% AUC of total RA): pool of 2 mice; for Highest plasma concentration: at 30 min after dosing
# [3] = Quantitative whole-body autoradiography; type: in vivo, male CD‐1 mice
# Procedure, shortened: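 The same single 1 mg/kg i.v. tritium-label dose was given to male CD-1 mice. At 0.167, 1, 2, 24 and 48 h, mice were killed under deep isoflurane and frozen in hexane/dry ice at −70°C. 40 µm whole-body sections were exposed to imaging plates for 2 weeks at room temperature and scanned at 50 µm. Densitometry used blood calibrators. Tissue:blood Cmax/AUClast ratios were derived, AUC by linear trapezoidal rule.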
# [4] = Excretion and mass balance; type: in vivo, male CD‐1 mice
# [5] = Tolerability of the single intravenous administration; type: in vivo; details: mice
# [6] = Metabolite profiles in selected tissues 1 h p.d.; type: in vivo, male CD‐1 mice; details: single iv 1 mg/kg, text: % of total radioactivity in the tissue
# [7] = male, CD-1, mouse, plasma, iv, 1 mg/kg
# [8] = 0–48 h, single iv 1 mg/kg, average of n = 2
# [9] = single iv 1 mg/kg, average of n = 2
# [10] = single iv 1 mg/kg, average of n = 2, 1 mg/kg
compound,measurement,setting,value
"CO[C@@H]1[C@H](O)[C@@H](CO)O[C@H]1n1ccc(=O)[nH]c1=O [2′O‐methyluridine, 2′‐O‐methyluridine]",Tlast of total radiolabeled components,[1],48 h
same,"Total detected radiolabeled components, concentration in dried plasma","[2]; 0.083 h postdose, single iv 1 mg/kg",0.446 µmol/L
same,"Total detected radiolabeled components, concentration in dried plasma","[2]; 0.5 h postdose, single iv 1 mg/kg",0.617 µmol/L
same,"Total detected radiolabeled components, concentration in dried plasma","[2]; 1 h postdose, single iv 1 mg/kg",0.343 µmol/L
same,"Total detected radiolabeled components, concentration in dried plasma","[2]; 2 h postdose, single iv 1 mg/kg",0.270 µmol/L
same,"Total detected radiolabeled components, concentration in dried plasma","[2]; 4 h postdose, single iv 1 mg/kg",0.241 µmol/L
same,"Total detected radiolabeled components, concentration in dried plasma","[2]; 8 h postdose, single iv 1 mg/kg",0.134 µmol/L
same,"Total detected radiolabeled components, concentration in dried plasma","[2]; 24 h postdose, single iv 1 mg/kg",0.080 µmol/L
same,"Total detected radiolabeled components, concentration in dried plasma","[2]; 48 h postdose, single iv 1 mg/kg",0.0781 µmol/L
same,Time up to which detectable in plasma,"[2]; after i.v. dosing 1 mg/kg, LC‐MS‐RA",up to 24 h
same,AUC0‐48h ratio of total radioactivity over parent compound,[2]; dried plasma,about 17
same,clearance,"[2]; male, CD-1, mouse, plasma, intravenous, 1 mg/kg",157 mL/min/kg
same,AUC,[2]; [7],0.335 µM·h
same,Cmax,[2]; [7],402 nM
same,concentration at 0.083 h,[2]; [7],402 nM
same,concentration at 0.5 h,[2]; [7],119 nM
same,concentration at 1 h,[2]; [7],22.3 nM
same,concentration at 2 h,[2]; [7],6 nM
same,concentration at 4 h,[2]; [7],6.3 nM
same,concentration at 8 h,[2]; [7],3.6 nM
same,concentration at 48 h,[2]; [7],6.7 nM
same,"Total detected radiolabeled components, plasma AUC0‐48 h",[2]; single iv 1 mg/kg,5.69 µM·h
same,"Total detected radiolabeled components, plasma AUC0‐48 h (% AUC of total RA)",[2]; single iv 1 mg/kg,100 % AUC of total RA
same,AUC0‐48 h of radiolabeled component in plasma (% AUC of total RA),[2]; single iv 1 mg/kg,5.89 % AUC of total RA
same,Time up to which total radiolabeled components detectable in the brain,[3]; QWBA,up to 48 h
same,Cmax tissue over blood ratio,[3]; other matrices,smaller than 2
same,Share of matrices with AUClast greater than that of blood,[3]; total radiolabeled components,more than 90%
same,"Total detected radioactivity, total excretion (urine + feces)","[4]; 0–48 h, single iv 1 mg/kg",48.3 % of RA dose
same,"Amount of radiolabeled component, total excretion (urine + feces)",[4]; [8],31.7 % of RA dose
same,Overall recovery of radioactivity (mass balance),"[4]; 48 h, urine, feces, carcass and tritiated water",102.3%
same,Radioactivity in carcass 48 h,"[4]; 48 h p.d., single iv 1 mg/kg",38.6 % of RA dose
same,Radioactivity in cage wash (0–48),[4]; single iv 1 mg/kg,6.81 % of RA dose
same,Amount of radiolabeled component in urine (0–48 h),[4]; [9],31.2 % of RA dose
same,Total detected radioactivity in feces (0–48),[4]; [9],2.34 % of RA dose
same,"Total detected radioactivity in urine (0–48 h), without cage wash",[4]; [9],45.9 % of RA dose
same,Amount of radiolabeled component in feces (0–48),[4]; [10],0.489 % of RA dose
same,Tolerability,[5],well tolerated
"O=c1ccn([C@@H]2O[C@H](CO)[C@@H](O)[C@H]2O)c(=O)[nH]1 [Metabolite M1, uridine]",Highest plasma concentration,[2],0.2 µmol/L
same,AUC,[2]; [7],1.87 µM·h
same,concentration at 0.083 h,[2]; [7],5.1 nM
same,concentration at 0.5 h,[2]; [7],170 nM
same,concentration at 1 h,[2]; [7],108 nM
same,concentration at 2 h,[2]; [7],130 nM
same,concentration at 4 h,[2]; [7],104 nM
same,concentration at 8 h,[2]; [7],43.4 nM
same,concentration at 24 h,[2]; [7],26.9 nM
same,concentration at 48 h,[2]; [7],18.8 nM
same,AUC0‐48 h of radiolabeled component in plasma (% AUC of total RA),[2]; single iv 1 mg/kg,32.8 % AUC of total RA
same,"Amount of radiolabeled component, total excretion (urine + feces)",[4]; [8],0.156 % of RA dose
same,Amount of radiolabeled component in heart,[6],28.4%
same,Amount of radiolabeled component in kidney,[6],10.6%
same,Amount of radiolabeled component in liver,[6],47.6%
same,Amount of radiolabeled component in lung,[6],2.31%
same,Amount of radiolabeled component in salivary gland,[6],6.88%
same,Amount of radiolabeled component in spleen,[6],32.9%
"Nc1cc[nH]c(=O)n1 [Metabolite M2, cytosine]",AUC,[2]; [7],0.461 µM·h
same,concentration at 0.5 h,[2]; [7],38.9 nM
same,concentration at 1 h,[2]; [7],33.3 nM
same,concentration at 2 h,[2]; [7],7.1 nM
same,concentration at 4 h,[2]; [7],22.6 nM
same,concentration at 8 h,[2]; [7],11.1 nM
same,concentration at 24 h,[2]; [7],5.7 nM
same,concentration at 48 h,[2]; [7],9.6 nM
same,AUC0‐48 h of radiolabeled component in plasma (% AUC of total RA),[2]; single iv 1 mg/kg,8.11 % AUC of total RA
same,"Amount of radiolabeled component, total excretion (urine + feces)",[4]; [8],0.0771 % of RA dose
same,Amount of radiolabeled component in urine (0–48 h),[4]; [10],0.0771 % of RA dose
same,Amount of radiolabeled component in heart,[6],6.81%
same,Amount of radiolabeled component in liver,[6],17.8%
same,Amount of radiolabeled component in lung,[6],2.41%
same,Amount of radiolabeled component in spleen,[6],3.62%
"O=c1cc[nH]c(=O)[nH]1 [Metabolite M3, uracil]",Highest plasma concentration,[2],0.1 µmol/L
same,AUC,[2]; [7],1.34 µM·h
same,concentration at 0.083 h,[2]; [7],14.2 nM
same,concentration at 0.5 h,[2]; [7],144 nM
same,concentration at 1 h,[2]; [7],109 nM
same,concentration at 2 h,[2]; [7],87.5 nM
same,concentration at 4 h,[2]; [7],63.5 nM
same,concentration at 8 h,[2]; [7],36.8 nM
same,concentration at 24 h,[2]; [7],14.5 nM
same,concentration at 48 h,[2]; [7],17.5 nM
same,AUC0‐48 h of radiolabeled component in plasma (% AUC of total RA),[2]; single iv 1 mg/kg,23.6 % AUC of total RA
same,"Amount of radiolabeled component, total excretion (urine + feces)",[4]; [8],4.03 % of RA dose
same,Amount of radiolabeled component in feces (0–48),[4]; [9],0.418 % of RA dose
same,Amount of radiolabeled component in heart,[6],46.6%
same,Amount of radiolabeled component in kidney,[6],89.4%
same,Amount of radiolabeled component in liver,[6],28.8%
same,Amount of radiolabeled component in lung,[6],83.4%
same,Amount of radiolabeled component in salivary gland,[6],90.9%
same,Amount of radiolabeled component in spleen,[6],57.9%
"Nc1ccn([C@@H]2O[C@H](CO)[C@@H](O)[C@H]2O)c(=O)n1 [Metabolite M5, cytidine]",AUC,[2]; [7],0.0639 µM·h
same,concentration at 0.5 h,[2]; [7],44 nM
same,concentration at 2 h,[2]; [7],8.6 nM
same,concentration at 4 h,[2]; [7],10.3 nM
same,concentration at 48 h,[2]; [7],0 nM
same,AUC0‐48 h of radiolabeled component in plasma (% AUC of total RA),"[2]; single iv 1 mg/kg, 1 mg/kg",1.12 % AUC of total RA
same,"Amount of radiolabeled component, total excretion (urine + feces)",[4]; [8],1.94 % of RA dose
same,Amount of radiolabeled component in feces (0–48),[4]; [9],0.102 % of RA dose

# Source: article PMC4777266 (Pharmacology Research & Perspectives, 2016)
